According to ChEMBL document CHEMBL1139825, “Kinesin spindle protein (KSP) inhibitors. Part 7: Design and synthesis of 3,3-disubstituted dihydropyrazolobenzoxazines as potent inhibitors of the mitotic kinesin KSP” (Bioorg Med Chem Lett, 2007):
Activity calls are given as the source filed them. The rule behind the calls is not given here.

Experiments:
A2780 = assay: Mitotic arrest in human A2780 cells assessed as G2/M block after 16 hrs; assay type: functional, cell-based; settings: A2780, 16 h
In short: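 A2780 human ovarian carcinoma cells treated 16 h across a 7-point half-log dilution series. Mitosis-specific nucleolin phosphorylation read by electrochemiluminescence: total nucleolin captured on beads via anti-nucleolin antibody, phospho-nucleolin detected with a phospho-specific IgM plus ruthenium-labelled anti-mouse IgM. EC50 is the mean of at least two independent determinations.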

[1] = Ratio of IC50 for KB-V-1 cells to IC50 for KB-3-1 cells after 16 hrs; assay type: functional, Homo sapiens
In short: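 Mitotic arrest measured in Pgp-high KB-V-1 cells (derived from parental KB-3-1 by culture with vinblastine; >500-fold higher Pgp mRNA and protein) and in parental KB-3-1 cells. 16 h incubation, 11-point half-log dilution series. Read-out is phospho-nucleolin level. The ratio is the IC50 in KB-V-1 divided by the IC50 in KB-3-1.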

[2] = target: Voltage-gated inwardly rectifying potassium channel KCNH2 (Homo sapiens, UniProt Q12809); assay: Inhibition of hERG expressed in HEK cells; assay type: toxicity, cell-based, HEK293
Sequence of Voltage-gated inwardly rectifying potassium channel KCNH2 (Q12809 whole entry): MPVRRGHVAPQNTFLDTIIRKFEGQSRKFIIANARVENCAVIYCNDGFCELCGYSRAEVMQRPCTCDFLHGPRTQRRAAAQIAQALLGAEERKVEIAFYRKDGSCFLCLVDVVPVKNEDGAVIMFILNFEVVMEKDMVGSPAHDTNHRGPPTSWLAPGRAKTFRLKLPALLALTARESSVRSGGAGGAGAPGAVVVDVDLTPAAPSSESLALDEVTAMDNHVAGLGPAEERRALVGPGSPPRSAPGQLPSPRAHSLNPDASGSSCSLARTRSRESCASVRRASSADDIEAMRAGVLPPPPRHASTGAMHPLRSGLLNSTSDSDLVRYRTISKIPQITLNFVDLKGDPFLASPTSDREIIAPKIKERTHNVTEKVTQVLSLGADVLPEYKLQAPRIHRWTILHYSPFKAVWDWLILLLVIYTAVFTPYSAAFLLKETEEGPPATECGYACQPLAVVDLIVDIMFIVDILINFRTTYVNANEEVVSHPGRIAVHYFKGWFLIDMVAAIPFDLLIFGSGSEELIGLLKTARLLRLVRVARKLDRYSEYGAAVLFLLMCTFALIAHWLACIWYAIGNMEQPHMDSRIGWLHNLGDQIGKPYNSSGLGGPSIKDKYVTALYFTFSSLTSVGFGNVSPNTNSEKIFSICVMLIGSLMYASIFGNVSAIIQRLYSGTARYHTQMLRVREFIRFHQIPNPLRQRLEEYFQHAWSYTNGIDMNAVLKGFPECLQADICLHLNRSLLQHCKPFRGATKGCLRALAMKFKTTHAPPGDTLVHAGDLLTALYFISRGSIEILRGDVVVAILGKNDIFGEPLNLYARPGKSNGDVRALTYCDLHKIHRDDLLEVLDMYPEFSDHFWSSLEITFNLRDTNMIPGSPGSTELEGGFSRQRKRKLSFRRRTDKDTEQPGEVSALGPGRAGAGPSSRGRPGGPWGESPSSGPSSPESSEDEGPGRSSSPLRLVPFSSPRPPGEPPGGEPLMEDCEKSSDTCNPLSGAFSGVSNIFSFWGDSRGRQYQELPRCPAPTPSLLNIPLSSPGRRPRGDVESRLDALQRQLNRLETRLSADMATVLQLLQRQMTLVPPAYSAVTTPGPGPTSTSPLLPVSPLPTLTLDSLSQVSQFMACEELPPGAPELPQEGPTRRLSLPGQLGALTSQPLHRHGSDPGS

[3] = target: T1, Kinesin-like protein KIF11 (Homo sapiens, UniProt P52732); assay: Inhibition of kinesin spindle protein
T1 sequence (P52732 whole entry): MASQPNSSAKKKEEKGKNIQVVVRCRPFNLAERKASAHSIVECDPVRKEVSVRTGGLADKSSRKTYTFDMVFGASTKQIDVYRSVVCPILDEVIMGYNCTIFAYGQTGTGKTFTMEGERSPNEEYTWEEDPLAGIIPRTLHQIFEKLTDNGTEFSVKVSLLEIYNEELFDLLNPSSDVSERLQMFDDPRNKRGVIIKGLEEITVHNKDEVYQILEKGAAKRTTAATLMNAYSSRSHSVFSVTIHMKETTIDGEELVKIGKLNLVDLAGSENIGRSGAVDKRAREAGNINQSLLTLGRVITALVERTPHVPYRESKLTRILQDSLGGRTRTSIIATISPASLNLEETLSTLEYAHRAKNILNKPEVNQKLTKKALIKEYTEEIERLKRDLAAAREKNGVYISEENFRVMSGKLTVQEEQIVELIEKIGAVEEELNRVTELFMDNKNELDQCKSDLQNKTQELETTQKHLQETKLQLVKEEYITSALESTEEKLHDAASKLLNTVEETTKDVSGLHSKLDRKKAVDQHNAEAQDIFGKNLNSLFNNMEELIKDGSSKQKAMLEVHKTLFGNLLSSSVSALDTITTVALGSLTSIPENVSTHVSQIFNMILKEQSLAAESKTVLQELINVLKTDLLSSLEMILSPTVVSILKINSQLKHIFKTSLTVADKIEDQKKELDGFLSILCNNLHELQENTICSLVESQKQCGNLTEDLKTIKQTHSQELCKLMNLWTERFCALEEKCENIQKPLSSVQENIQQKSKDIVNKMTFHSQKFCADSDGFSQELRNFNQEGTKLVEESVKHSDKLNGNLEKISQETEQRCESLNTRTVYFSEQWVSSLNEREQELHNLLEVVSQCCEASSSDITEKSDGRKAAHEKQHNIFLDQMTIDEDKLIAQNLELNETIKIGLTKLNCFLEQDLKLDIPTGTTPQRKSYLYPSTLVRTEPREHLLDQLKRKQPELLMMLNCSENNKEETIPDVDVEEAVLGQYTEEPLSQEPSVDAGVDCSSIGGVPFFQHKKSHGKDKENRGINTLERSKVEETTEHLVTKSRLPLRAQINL

[4] = Half life in dog at 0.25 mg/kg, iv; assay type: ADME, organism-based, Canis lupus familiaris; set-up: dose 0.25 mg/kg, route intravenous; settings: in vivo
In short: (§1)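 Cassette intravenous dosing in dogs, compounds given together as a DMSO solution at 0.25 mg/kg. Two dogs per dose, with the value being their average. Individual determinations fell within ±25% of the mean.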

[5] = Clearance in dog at 0.25 mg/kg, iv; assay type: ADME, organism-based, Canis lupus familiaris; set-up: dose 0.25 mg/kg, route intravenous; settings: in vivo; in short: as §1
Canis familiaris [6] = species: Canis familiaris; assay: Induction of QTc prolongation in canine cardiovascular model; assay type: functional, organism-based; settings: Canis lupus familiaris; Heart
Canis familiaris [7] = species: Canis familiaris; assay: Induction of QTc prolongation in canine cardiovascular model at 35 uM; assay type: functional, organism-based; settings: Canis lupus familiaris, Heart
[8] = Solubility at pH 4; assay type: physicochemical; settings: buffer

Compound	EC50 (A2780) [nM]	Ratio IC50 [1]	IC50 [2] [nM]	IC50 [3] [nM]	half-life [4] [h]	clearance [5] [mL/min/kg]	Activity (Canis familiaris [6])	Activity (Canis familiaris [7])	solubility [8] [µg/mL]
CC(=O)C1=NN2c3cc(Cl)ccc3OC[C@H]2C1(CCCN1CCOCC1)c1ccccc1 (mixture of isomers)	13	1.5	3300	1.8					
CC(=O)C1=NN2c3cc(F)ccc3OC[C@H]2[C@H]1c1ccccc1				155					
CC(=O)C1=NN2c3cc(Cl)ccc3OC[C@H]2[C@@]1(CCCN(C)C)c1ccccc1	4.8			1					
CC(=O)C1=NN2c3ccccc3OC[C@H]2[C@H]1c1ccccc1				800					
CC(=O)C1=NN2c3cc(C)ccc3OC[C@H]2[C@@]1(CCCN1CCOCC1)c1ccccc1	11	1.4	6300	1					
CC(=O)C1=NN2c3cc(F)ccc3OC[C@H]2[C@@]1(CCCN1CCOCC1)c1ccccc1	4.4	0.8	6100	0.4					
CC(=O)C1=NN2c3cc(F)ccc3OC[C@H]2[C@@]1(CCCN(C)C)c1ccccc1	7.4	2.3	5940	1.6	5.7	52			
CC(=O)C1=NN2c3cc(C)ccc3OC[C@H]2[C@@]1(CCCN(C)C)c1ccccc1	6.4	2.3	2400	1.8	8.3	37			
CC(=O)C1=NN2c3cc(Cl)ccc3OC[C@H]2[C@@]1(CCCN1CCN(C(C)=O)CC1)c1ccccc1	9	1.6	5600	1					
CC(=O)C1=NN(c2cc(F)ccc2F)C[C@@]1(CCCN1CCN(C(C)=O)CC1)c1ccccc1				3			Active		
CC(=O)C1=NN2c3cc(F)ccc3OC[C@H]2[C@@]1(CCCN1CCN(C(C)=O)CC1)c1ccccc1	5			1.6	5.6	14		inactive	> 4000
CC(=O)C1=NN2c3cc(F)ccc3OC[C@H]2[C@@]1(CCCN1CCNC(=O)CC1)c1ccccc1	6.9	3.3	17000	1.5	2.4	15			
CC(=O)C1=NN2c3cc(F)ccc3OC[C@H]2[C@@]1(CCCN1CCC(=O)N(C)CC1)c1ccccc1	4.8	2.6	9600	0.9	3.9	11			
CC(=O)C1=NN2c3cc(F)ccc3OC[C@H]2[C@@]1(CCCO)c1ccccc1	11	0.6	18000	5.2					
CC(=O)C1=NN2c3cc(F)ccc3OC[C@H]2[C@@]1(CCCN1CCNCC1)c1ccccc1	5	40	4600	4.3	3.5	40			
CC(=O)C1=NN2c3cc(F)ccc3OC[C@H]2[C@@]1(CCCN)c1ccccc1	2.5	1.7	940	0.5					
